Reference: paper PMC5333931 (ACS chemical neuroscience, 2016)

Legend:
[1] = target: T1, GIRK4* channel (Homo sapiens, UniProt P48544, S143T); assay: TEVC, oocytes expressing GIRK4* alone versus GIRK4* and 5-HT2A receptors; assay type: cell-based; settings: 50 µM or higher; suggests direct inhibition of GIRK4* channel
T1 sequence (P48544 1-419 S143T): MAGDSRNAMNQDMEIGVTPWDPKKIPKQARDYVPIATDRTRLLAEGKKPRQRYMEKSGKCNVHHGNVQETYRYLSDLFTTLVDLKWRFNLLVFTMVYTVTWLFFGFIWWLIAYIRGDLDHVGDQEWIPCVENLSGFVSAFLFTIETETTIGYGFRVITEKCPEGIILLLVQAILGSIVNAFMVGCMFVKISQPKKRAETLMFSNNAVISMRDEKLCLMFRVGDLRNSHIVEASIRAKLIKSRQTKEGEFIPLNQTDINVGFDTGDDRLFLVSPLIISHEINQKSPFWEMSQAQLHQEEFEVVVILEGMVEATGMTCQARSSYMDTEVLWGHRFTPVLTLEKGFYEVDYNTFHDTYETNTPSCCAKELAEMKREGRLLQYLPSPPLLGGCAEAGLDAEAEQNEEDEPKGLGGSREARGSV

[2] = target: T2, 5-HT2A receptors (Homo sapiens, UniProt P28223); assay: TEVC, compounds alone; assay type: cell-based
T2 sequence (P28223 whole entry): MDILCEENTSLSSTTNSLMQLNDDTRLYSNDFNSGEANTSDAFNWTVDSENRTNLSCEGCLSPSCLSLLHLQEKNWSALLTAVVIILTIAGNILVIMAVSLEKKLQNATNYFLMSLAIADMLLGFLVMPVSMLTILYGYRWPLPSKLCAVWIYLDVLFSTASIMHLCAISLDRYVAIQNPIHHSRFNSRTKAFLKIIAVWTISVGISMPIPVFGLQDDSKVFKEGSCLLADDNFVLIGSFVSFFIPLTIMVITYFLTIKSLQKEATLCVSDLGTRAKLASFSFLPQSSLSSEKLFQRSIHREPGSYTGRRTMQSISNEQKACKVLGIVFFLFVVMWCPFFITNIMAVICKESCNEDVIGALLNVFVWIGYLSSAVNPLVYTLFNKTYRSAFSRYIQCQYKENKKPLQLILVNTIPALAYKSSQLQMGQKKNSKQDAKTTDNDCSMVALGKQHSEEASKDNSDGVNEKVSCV
Outline: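 Xenopus oocytes were injected with 2 ng 5-HT2A receptor plus 2 ng GIRK4* and held at 18 °C for 1–4 days. Basal GIRK4* current was taken per trace as the inward current difference with versus without 3 mM BaCl2. Read-out was current inhibition.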

[3] = target: T2, 5-HT2A receptors; assay type: cell-based; settings: 10 µM compound, 1 µM 5-HT, TEVC
[4] = target: T2, 5-HT2A receptors; assay: Intracellular Ca2+ release; assay type: cell-based
[5] = target: T2, 5-HT2A receptors; assay: [3H]ketanserin competition binding in HEK293 cell membrane preparations; settings: for fold lower binding affinity than risperidone (1): [3H]ketanserin, HEK293 membranes
[6] = tested on: 5-HT2 receptor; settings: 5-HT-induced inositol phosphate production; cited from earlier work
[7] = tested on: 5-HT2 receptor; settings: rats, drug discrimination; cited from earlier work

Row | SMILES | current inhibition in oocytes expressing GIRK4* alone versus GIRK4* and 5-HT2A receptors [1] | concentration yielding significant current inhibition by compound alone ([2]; oocytes, no 5-HT) | antagonism of 5-HT responses at highest concentration tested [3] | IC50 [4] | binding affinity relative to risperidone [5] | fold lower binding affinity than risperidone (1) [5] | Ki [5] | agonism of compound alone ([2]; concentrations tested up to 50 µM) | antagonist action in vitro [6] | antagonist action in vivo [7]
1 | Cl.Fc1ccc2c(C3CCN(CCCCN4CCCCC4)CC3)noc2c1 [compound 3] | no significant differences | ≥ 5 µM | no significant effects |  |  |  |  |  |  | 
2 | CN1CCC(c2noc3cc(F)ccc23)CC1.Cl [compound 4, 6-Fluoro-3-(1-methylpiperidin-4-yl)benzisoxazole Hydrochloride] |  |  | significant inhibition | 7.4 ± 1.45 µM | half that of risperidone | 2- to 8 fold |  |  |  | 
3 | Cl.O=C(CCCN1CCC(c2noc3cc(F)ccc23)CC1)N1CCCCC1 [compound 2, 4-(4-(6-Fluorobenzisoxazol-3-yl)piperidin-1-yl)-1-(piperidin-1-yl)butan-1-one Hydrochloride] | no significant differences |  |  | 16.7 ± 1.39 µM |  |  | 0.0398 µM |  |  | 
4 | Fc1ccc2c(C3CCNCC3)noc2c1 [compound 5, 6-fluoro-3-(piperidin-4-yl)benzisoxazole] |  |  | significant inhibition | 20.1 ± 2.24 µM |  | 13.5 fold |  | did not exhibit significant agonism | potent 5-HT2 receptor antagonist | potent 5-HT2 receptor antagonist
